Laboratory results from ChEMBL document CHEMBL2311293, “Discovery of agonists of cannabinoid receptor 1 with restricted central nervous system penetration aimed for treatment of gastroesophageal reflux disease” (J Med Chem, 2013).
Converted amounts (≈) assume the structure as drawn.

Legend:
[1] = Lipophilicity, log D of the compound; details: octanol/water
Cannabinoid receptor 2 = Cannabinoid receptor 2 (Homo sapiens, UniProt P34972); experiment: Displacement of [3H]-CP55,940 from human CB2 receptor expressed in Sf9 cell membranes by scintillation counting analysis
How it was run: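 Membranes from Sf9 cells expressing cloned hCB2 (baculovirus) in 50 mM Tris, 2.5 mM EDTA, 5 mM MgCl2, 0.5 mg/mL fatty-acid-free BSA, pH 7.4. 60 min at rt, GF/B filtration, scintillation counting. 10-point curves; IC50 mean of three independent experiments.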

Cannabinoid receptor 1 [2] = biological target: T1, Cannabinoid receptor 1 (Homo sapiens, UniProt P21554); experiment: Displacement of [3H]-CP55,940 from human CB1 receptor expressed in HEK293S cell membranes by scintillation counting analysis
Cannabinoid receptor 1 [3] = biological target: T1, Cannabinoid receptor 1; experiment: Agonist activity at human CB1 receptor expressed in HEK293S cell membranes after 1 hr by GTPgamma[35S] binding assay relative to WIN 55,212-2
How it was run: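 HEK293S membranes with cloned human CB1 (5 µg protein/well) in Hepes buffer pH 7.4, 100 mM NaCl, 5 mM MgCl2, 1 mM EDTA, 0.1% BSA, 15 µM GDP final. GTPγ[35S] added to start, 1 h at rt, filtered, counted. Basal from 8 wells; maximum from 8 wells with 10 µM reference agonist. Emax expressed as % of that reference. 10-point curves; mean of three experiments.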

Cannabinoid receptor 1 [4] = biological target: T1, Cannabinoid receptor 1; experiment: Agonist activity at human CB1 receptor expressed in HEK293S cell membranes after 1 hr by GTPgamma[35S] binding assay
[5] = Ratio of drug level in brain to plasma in Sprague-Dawley rat; type: ADME, cell-free; details: Sprague-Dawley, brain and plasma, read-out: BPR
How it was run: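 Total brain-to-plasma ratio from in vivo Sprague-Dawley rat samples, compound given as 4 h constant-rate i.v. infusion to steady state.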

[6] = Ratio of unbound fraction in brain to plasma in Sprague-Dawley rat; type: ADME, cell-free
How it was run: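 Steady-state total brain/plasma ratio in Sprague-Dawley rats after 4 h constant-rate i.v. infusion, corrected by unbound fraction in brain (rat brain slices) and in plasma (equilibrium dialysis).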

[7] = Apparent permeability from apical to basolateral side in human Caco2 cells at pH 7.4; type: ADME, cell-based; details: Caco-2, pH 7.4
How it was run: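 Caco-2 monolayers at pH 7.4, apparent permeability measured for apical-to-basolateral transport.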

[8] = Solubility of the compound in Hank's balanced saline solution at pH 7.4 after 24 hrs by HPLC analysis; type: physicochemical
How it was run: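 Compound in DMSO added to Hanks balanced saline solution pH 7.4, shaken 24 h.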

[9] = biological target: Voltage-gated inwardly rectifying potassium channel KCNH2 (Homo sapiens, UniProt Q12809); experiment: Inhibition of human ERG expressed in CHO cells by patch clamp assay; type: cell-based
How it was run: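 Patch clamp (IonWorks) in CHO cells expressing hERG.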

[10] = Clearance in Sprague-Dawley rat at 2 umol/kg, iv; type: ADME, organism-based; details: in vivo
How it was run: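 Sprague-Dawley rats given 2 µmol/kg i.v.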

[11] = Oral bioavailability in Sprague-Dawley rat at 10 umol/kg; type: ADME, organism-based; details: in vivo
How it was run: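 Sprague-Dawley rats given 10 µmol/kg p.o., with i.v. reference dose of 2 µmol/kg.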

Cytochrome P450 2C9 = Cytochrome P450 2C9 (Homo sapiens, UniProt P11712); experiment: Inhibition of human recombinant CYP2C9 expressed in Escherichia coli cells; type: ADME
Cytochrome P450 3A4 = Cytochrome P450 3A4 (Homo sapiens, UniProt P08684); experiment: Inhibition of human recombinant CYP3A4 expressed in Escherichia coli cells; type: ADME
Cytochrome P450 3A4, sequence (P08684 whole entry): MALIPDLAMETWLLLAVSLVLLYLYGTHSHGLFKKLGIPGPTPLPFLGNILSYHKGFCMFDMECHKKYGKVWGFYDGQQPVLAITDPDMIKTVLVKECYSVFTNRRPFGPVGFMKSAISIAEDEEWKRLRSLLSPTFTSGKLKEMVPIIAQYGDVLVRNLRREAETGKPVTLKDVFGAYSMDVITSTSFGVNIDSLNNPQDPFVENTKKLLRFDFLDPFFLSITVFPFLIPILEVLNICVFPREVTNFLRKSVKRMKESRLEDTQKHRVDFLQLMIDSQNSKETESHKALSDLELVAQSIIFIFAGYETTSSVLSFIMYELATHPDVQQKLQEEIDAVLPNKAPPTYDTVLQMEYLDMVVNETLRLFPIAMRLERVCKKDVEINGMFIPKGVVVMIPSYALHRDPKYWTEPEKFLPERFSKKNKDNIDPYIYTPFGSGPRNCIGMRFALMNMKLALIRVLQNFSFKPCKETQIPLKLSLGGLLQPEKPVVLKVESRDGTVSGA

Cannabinoid receptor 2, sequence (P34972 whole entry): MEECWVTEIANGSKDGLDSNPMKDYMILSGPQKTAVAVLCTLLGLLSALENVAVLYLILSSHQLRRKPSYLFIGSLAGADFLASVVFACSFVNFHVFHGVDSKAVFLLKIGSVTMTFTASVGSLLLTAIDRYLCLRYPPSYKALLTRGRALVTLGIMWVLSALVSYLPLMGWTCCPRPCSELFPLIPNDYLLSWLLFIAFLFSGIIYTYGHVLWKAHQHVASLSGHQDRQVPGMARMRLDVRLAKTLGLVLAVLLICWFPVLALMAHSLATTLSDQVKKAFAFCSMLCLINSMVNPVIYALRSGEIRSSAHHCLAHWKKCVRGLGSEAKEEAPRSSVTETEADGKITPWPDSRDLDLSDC
T1 sequence (P21554 whole entry): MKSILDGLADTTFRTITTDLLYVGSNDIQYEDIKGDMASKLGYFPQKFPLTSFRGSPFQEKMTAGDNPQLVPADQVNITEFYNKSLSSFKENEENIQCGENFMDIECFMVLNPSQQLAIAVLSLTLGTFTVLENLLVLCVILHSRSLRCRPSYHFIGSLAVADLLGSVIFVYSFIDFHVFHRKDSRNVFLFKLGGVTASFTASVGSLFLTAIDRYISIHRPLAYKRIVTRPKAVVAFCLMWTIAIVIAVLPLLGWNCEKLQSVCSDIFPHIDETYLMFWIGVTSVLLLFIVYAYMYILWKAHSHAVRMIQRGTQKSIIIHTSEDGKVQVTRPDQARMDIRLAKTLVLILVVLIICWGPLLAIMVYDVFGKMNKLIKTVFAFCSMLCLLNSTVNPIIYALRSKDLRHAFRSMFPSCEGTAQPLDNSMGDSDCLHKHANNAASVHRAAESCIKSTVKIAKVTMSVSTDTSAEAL
Cytochrome P450 2C9, sequence (P11712 whole entry): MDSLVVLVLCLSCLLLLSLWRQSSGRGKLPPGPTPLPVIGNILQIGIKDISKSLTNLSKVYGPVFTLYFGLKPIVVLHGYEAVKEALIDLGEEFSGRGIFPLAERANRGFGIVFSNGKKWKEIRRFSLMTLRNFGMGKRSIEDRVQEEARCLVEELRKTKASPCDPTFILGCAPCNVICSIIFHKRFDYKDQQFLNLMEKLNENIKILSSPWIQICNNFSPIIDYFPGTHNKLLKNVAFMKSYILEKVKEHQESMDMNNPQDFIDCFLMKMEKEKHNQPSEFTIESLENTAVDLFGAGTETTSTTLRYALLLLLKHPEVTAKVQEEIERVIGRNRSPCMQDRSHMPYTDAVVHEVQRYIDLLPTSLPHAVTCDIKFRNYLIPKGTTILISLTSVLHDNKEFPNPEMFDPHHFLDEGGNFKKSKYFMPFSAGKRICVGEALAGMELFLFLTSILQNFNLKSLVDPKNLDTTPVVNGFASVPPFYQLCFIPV
Voltage-gated inwardly rectifying potassium channel KCNH2, sequence (Q12809 whole entry): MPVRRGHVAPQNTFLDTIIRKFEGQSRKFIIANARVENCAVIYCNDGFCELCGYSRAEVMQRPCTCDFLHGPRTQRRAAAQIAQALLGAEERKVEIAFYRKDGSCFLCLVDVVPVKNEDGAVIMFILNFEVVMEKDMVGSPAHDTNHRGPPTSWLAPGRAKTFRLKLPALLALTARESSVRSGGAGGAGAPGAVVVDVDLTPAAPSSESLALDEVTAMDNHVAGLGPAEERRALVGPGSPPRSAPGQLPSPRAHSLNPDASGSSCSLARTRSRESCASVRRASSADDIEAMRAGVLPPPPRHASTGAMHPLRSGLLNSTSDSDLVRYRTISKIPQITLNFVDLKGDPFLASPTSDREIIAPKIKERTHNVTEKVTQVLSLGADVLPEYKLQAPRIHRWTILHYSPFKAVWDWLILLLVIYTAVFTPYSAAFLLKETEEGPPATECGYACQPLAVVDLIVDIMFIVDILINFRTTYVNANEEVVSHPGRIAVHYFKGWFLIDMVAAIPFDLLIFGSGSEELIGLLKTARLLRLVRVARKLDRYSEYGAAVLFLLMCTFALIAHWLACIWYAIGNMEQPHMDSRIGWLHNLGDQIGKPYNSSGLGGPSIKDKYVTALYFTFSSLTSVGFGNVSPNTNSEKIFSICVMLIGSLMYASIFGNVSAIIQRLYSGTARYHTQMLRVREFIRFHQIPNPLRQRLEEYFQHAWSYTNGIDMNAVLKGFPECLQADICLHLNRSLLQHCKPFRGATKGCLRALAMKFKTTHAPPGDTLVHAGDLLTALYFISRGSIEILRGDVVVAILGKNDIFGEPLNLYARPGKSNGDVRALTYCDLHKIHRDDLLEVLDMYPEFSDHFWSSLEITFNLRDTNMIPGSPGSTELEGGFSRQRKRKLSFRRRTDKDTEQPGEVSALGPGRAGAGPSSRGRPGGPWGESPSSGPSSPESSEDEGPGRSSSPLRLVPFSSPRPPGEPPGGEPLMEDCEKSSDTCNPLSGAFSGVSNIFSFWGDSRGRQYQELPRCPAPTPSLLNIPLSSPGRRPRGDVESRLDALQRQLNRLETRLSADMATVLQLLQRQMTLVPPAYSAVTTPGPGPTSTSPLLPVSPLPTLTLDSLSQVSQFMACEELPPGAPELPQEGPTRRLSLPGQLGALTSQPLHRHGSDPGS

Structure (SMILES) | logD [1] | IC50 (Cannabinoid receptor 2) [µM] | IC50 (Cannabinoid receptor 1 [2]) [µM] | Emax (Cannabinoid receptor 1 [3]) [%] | EC50 (Cannabinoid receptor 1 [4]) [µM] | further results
O=C(NCC1CCC1)c1ncccc1NC(=O)c1ccc(Cn2cccn2)c2ccccc12 | 6.2 | 0.069 | 13 | 93 | 0.023 | –
C[S+]([O-])Cc1ccc(C(=O)Nc2cccnc2C(=O)NCC2CCOCC2)c2ccccc12 (stereo unspecified) | 2.8 | 2.5 | 0.049 | 110 | 0.087 | Kp [5]: 0.018; BPR [6]: 0.01; Papp A→B [7]: 23 ×10⁻⁶ cm/s; solubility at 24 h [8]: 79 µM (≈ 36.8 µg/mL); IC50 [9]: > 32 µM; clearance [10]: 14 mL/min/kg; bioavailability [11]: 31%; IC50 (Cytochrome P450 2C9): 19 µM; IC50 (Cytochrome P450 3A4): > 20 µM
COc1ccc(NC(=O)c2ccc(Cn3ccnn3)c3ccccc23)c(C(=O)NCC2CCC2)n1 | 5.7 | – | 0.00097 | 54 | 0.0013 | Kp [5]: 0.31; BPR [6]: 0.093; Papp A→B [7]: 0.96 ×10⁻⁶ cm/s
O=C(NCC1CCC1)c1ncccc1NC(=O)c1ccc(Cn2cccc2)c2ccccc12 | – | 0.34 | – | 82 | 0.17 | –
O=C(Nc1cccnc1C(=O)NCC1CCOCC1)c1cccc2c1OCCO2 | 3.8 | 5.7 | 1.2 | – | – | –
O=C(NCC1CCCCC1)c1cnccc1NC(=O)c1cccc2ccccc12 | 6.1 | 9 | 1.4 | – | – | –
O=C(NCC1CCCCC1)c1ccncc1NC(=O)c1cccc2ccccc12 | 5.5 | > 8.9 | 3.6 | – | – | –
O=C(NCC1CCCCC1)c1nccnc1NC(=O)c1cccc2ccccc12 | – | 1.4 | 0.091 | 120 | 0.48 | –
O=C(NCC1CCC1)c1ncccc1NC(=O)c1cccc2ccccc12 | – | 0.026 | 0.0061 | 110 | 0.023 | –
O=C(NCC1CCC1)c1nc(OCCO)ccc1NC(=O)c1ccnc2ccccc12 | 4 | 2.5 | 73 | 51 | 0.12 | –
COCc1ccc(C(=O)Nc2cccnc2C(=O)NCC2CCC2)c2ccccc12 | – | 0.019 | – | 110 | 0.0059 | –
O=C(NCC1CCC1)c1ncccc1NC(=O)c1cccc2cccnc12 | 5.5 | 0.36 | 0.32 | – | – | –
C[S+]([O-])Cc1ccc(C(=O)Nc2nccnc2C(=O)NCC2CCC2)c2ccccc12 (stereo in doubt; 18f) | – | – | – | 120 | – | –
O=C(NCC1CCCCC1)c1cccnc1NC(=O)c1cccc2ccccc12 | 4.7 | > 10 | > 10 | – | – | –
C[S@@+]([O-])Cc1ccc(C(=O)Nc2cccnc2C(=O)NCC2CCOCC2)c2ccccc12 | 2.9 | – | 0.021 | 100 | 0.031 | Kp [5]: 0.031; BPR [6]: 0.03; Papp A→B [7]: 26 ×10⁻⁶ cm/s
O=C(NCC1CCC1)c1ncccc1NC(=O)c1ccc(Cn2ccnc2)c2ccccc12 | – | 0.33 | – | 100 | 0.04 | –
CS(=O)(=O)Cc1ccc(C(=O)Nc2cccnc2C(=O)NCC2CCC2)c2ccccc12 | – | – | 240 | 77 | 0.26 | –
O=C(NCC1CCOCC1)c1ncccc1NC(=O)c1ccc(C(=O)O)c2ccccc12 | – | > 10 | > 10000 | – | – | –
